From ChEMBL document CHEMBL3616436, “Synthesis, cytotoxicity and antimicrobial activity of thiourea derivatives incorporating 3-(trifluoromethyl)phenyl moiety” (Eur J Med Chem, 2015)
The source made the active and inactive calls. No cut-off for these calls is given here.

Experiments:
[1] = Cytotoxicity against human MT4 cells; type: cell-based
[2] = tested on: Vesicular stomatitis virus; experiment: Antiviral activity against Vesicular stomatitis virus ATCC VR 1540 infected in African green monkey Vero 76 cells assessed as reduction of virus-plaque formation after 2 days by crystal violet staining; type: functional, organism-based; conditions: ATCC VR 1540, Vero, 48 h
[3] = tested on: Human immunodeficiency virus 1; experiment: Antiviral activity against HIV1 3B infected in human MT4 cells assessed as protection against virus-induced cytopathogenicity by MTT assay; type: functional, organism-based; conditions: Human immunodeficiency virus 1, 3B
[4] = Cytotoxicity against bovine MDBK cells assessed as cell viability after 48 to 96 hrs by MTT assay; type: cell-based, Bos taurus; conditions: cattle
[5] = Antiviral activity against Bovine viral diarrhea virus 1-NADL ATCC VR-534 infected in MDBK cells assessed as protection against virus-induced cytopathogenicity after 3 to 4 days by MTT assay; type: functional, cell-based; conditions: Bovine viral diarrhea virus isolates and strains, ATCC VR-534, MDBK
In short: (§1)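 Cells seeded in 96-well plates (BHK 5x10^4, MDBK 3x10^4 cells/well), grown overnight to confluence, infected at m.o.i. 0.01 (BHK for Reo-1, MDBK for BVDV); serial compound dilutions in maintenance medium with 0.5% inactivated FBS added after 1 h; viability by MTT after 3–4 days at 37°C; EC50 for 50% protection by linear regression.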

[6] = Cytotoxicity against BHK cells assessed as cell viability after 48 to 96 hrs by MTT assay; type: cell-based, Mesocricetus auratus; conditions: hamster
[7] = tested on: Yellow fever virus; experiment: Antiviral activity against Yellow fever virus 17D infected in BHK cells assessed as protection against virus-induced cytopathogenicity after 3 to 4 days by MTT assay; type: functional, cell-based
[8] = tested on: Mammalian orthoreovirus 1; experiment: Antiviral activity against Reovirus type-1 ATCC VR-214 infected in BHK cells assessed as protection against virus-induced cytopathogenicity after 3 to 4 days by MTT assay; type: functional, cell-based; conditions: Mammalian orthoreovirus 1, ATCC VR-214, BHK; in short: as §1
[9] = Cytotoxicity against African green monkey Vero 76 cells assessed as cell viability after 48 to 96 hrs by crystal violet staining; type: cell-based; conditions: chlorocebus sabaeus
[10] = tested on: Coxsackievirus B5; experiment: Antiviral activity against Human coxsackievirus B5 ATCC VR-29 infected in African green monkey Vero 76 cells assessed as reduction of virus-plaque formation after 3 days by crystal violet staining; type: functional, organism-based; conditions: Enterovirus B, ATCC VR-29, Vero, 72 h
In short: (§2)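 Plaque reduction: Vero-76 at 2x10^5 cells/well grown to confluent monolayers, infected 2 h at 50–100 PFU/well; after removing unadsorbed virus, overlay of D-MEM, 1% inactivated FBS, 0.75% methylcellulose with or without serial compound dilutions; 3 days at 37°C, fixed and stained with crystal violet in 50% ethanol, plaques counted; EC50 by linear regression.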

[11] = tested on: Poliovirus 1; experiment: Antiviral activity against Poliovirus type 1 ATCC VR-1562 infected in African green monkey Vero 76 cells assessed as reduction of virus-plaque formation after 2 days by crystal violet staining; type: functional, organism-based; conditions: Enterovirus C, ATCC VR-1562, Vero, 48 h
[12] = tested on: Vaccinia virus; experiment: Antiviral activity against Human Vaccinia virus ATCC VR-1549 infected in African green monkey Vero 76 cells assessed as reduction of virus-plaque formation after 3 days by crystal violet staining; type: functional, organism-based; conditions: Orthopoxvirus vaccinia, ATCC VR-1549, Vero, 72 h
[13] = tested on: Human alphaherpesvirus 1; experiment: Antiviral activity against Human herpesvirus 1 KOS ATCC VR-1493 infected in African green monkey Vero 76 cells assessed as reduction of virus-plaque formation after 3 days by crystal violet staining; type: functional, organism-based; conditions: Human alphaherpesvirus 1, KOS ATCC VR1493, Vero, 72 h; in short: as §2
[14] = tested on: Escherichia coli; experiment: Antimicrobial activity against Escherichia coli ATCC 10538 after 18 hrs by twofold serial microdilution method; type: functional, organism-based
[15] = tested on: Escherichia coli; experiment: Antimicrobial activity against Escherichia coli ATCC 25922 after 18 hrs by twofold serial microdilution method; type: functional, organism-based
[16] = tested on: Escherichia coli; experiment: Antimicrobial activity against Escherichia coli NCTC 8196 after 18 hrs by twofold serial microdilution method; type: functional, organism-based
[17] = tested on: Pseudomonas aeruginosa; experiment: Antimicrobial activity against Pseudomonas aeruginosa ATCC 15442 after 18 hrs by twofold serial microdilution method; type: functional, organism-based
[18] = tested on: Pseudomonas aeruginosa; experiment: Antimicrobial activity against Pseudomonas aeruginosa NCTC 6749 after 18 hrs by twofold serial microdilution method; type: functional, organism-based
[19] = tested on: Pseudomonas aeruginosa; experiment: Antimicrobial activity against Pseudomonas aeruginosa ATCC 27863 after 18 hrs by twofold serial microdilution method; type: functional, organism-based
[20] = tested on: Bordetella bronchiseptica; experiment: Antimicrobial activity against Bordetella bronchiseptica ATCC 4617 after 18 hrs by twofold serial microdilution method; type: functional, organism-based
[21] = tested on: Candida albicans; experiment: Antimicrobial activity against Candida albicans ATCC 10231 after 24 hrs by twofold serial microdilution method; type: functional, organism-based
[22] = tested on: Candida albicans; experiment: Antimicrobial activity against Candida albicans ATCC 90028 after 24 hrs by twofold serial microdilution method; type: functional, organism-based
[23] = tested on: Candida parapsilosis; experiment: Antimicrobial activity against Candida parapsilosis ATCC 22019 after 24 hrs by twofold serial microdilution method; type: functional, organism-based

Row | Structure (SMILES) | CC50 [1] [µM] | EC50 [2] [µM] | EC50 [3] [µM] | CC50 [4] [µM] | EC50 [5] [µM] | CC50 [6] [µM] | EC50 [7] [µM] | EC50 [8] [µM] | CC50 [9] [µM] | EC50 [10] [µM] | EC50 [11] [µM] | EC50 [12] [µM] | EC50 [13] [µM] | Activity [14] | Activity [15] | Activity [16] | Activity [17] | Activity [18] | Activity [19] | Activity [20] | further results
1 | CCCC[C@H]1CC[C@H](c2ccc(NC(=S)Nc3cccc(C(F)(F)F)c3)cc2)CC1 | 22 | > 17 | > 22 | 10 | > 10 | 9.5 | > 9.5 | > 9.5 | 17 | > 17 | > 17 | > 17 | > 17 | inactive | inactive | inactive | inactive | inactive | inactive | inactive | Activity [21]: inactive; Activity [22]: inactive; Activity [23]: inactive
2 | FC(F)(F)c1cccc(NC(=S)Nc2ccccc2Br)c1 | 36 | > 50 | > 36 | > 100 | > 100 | 59 | > 59 | > 59 | 50 | > 50 | > 50 | > 50 | > 50 | inactive | inactive | inactive | inactive | inactive | inactive | inactive | Activity [21]: inactive; Activity [22]: inactive; Activity [23]: inactive
3 | FC(F)(F)c1cccc(NC(S)=NCCN2CCOCC2)c1 | > 100 | > 100 | > 100 | > 100 | > 100 | > 100 | > 100 | > 100 | > 100 | > 100 | > 100 | > 100 | > 100 | inactive | inactive | inactive | inactive | inactive | inactive | inactive | Activity [21]: inactive; Activity [22]: inactive; Activity [23]: inactive
